Measurements as given in PubChem BioAssay AID588791 (Southern Research Specialized Biocontainment Screening …, 2011).
Calls of active or inactive are those of the source.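 Rule for the calls: active = virus titer falling by more than one log, over tenfold fewer virus than untreated infected wells; inactive = the rest.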

System: HEp-2 cells, RSV plaque reduction, virus titer
Assay: inhibitors of RSV replication, plaque titer, late-stage follow-up, orthogonal assay for RSV inhibitor project, cell-based, set 5 (AID 588791)
Conditions: stronger effect = lower value
Outline: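 material = RSV Long-infected HEp-2 cells | timing = 48 h compound treatment, 37 °C | compound dosing = 0.5% DMSO final | measured by = plaque assay on HEp-2, neutral red staining | reagent = RSV Long strain at MOI 0.1, 2 h adsorption | medium = Avicel overlay, plaque stage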

## CC(C)(C)c1ccc(Cn2c(=O)n(Cc3ccc(C(=O)NCC4COC4)cc3)c(=O)c3ccccc32)cc1
At 10 µM
  log virus titer change: -3.4
Titer change, at 2.5 µM
  log virus titer change: 0.138
Titer change, at 5 µM
  log virus titer change: -1.13

## CC(C)c1ccc(Cn2c(=O)n(Cc3ccc(C(=O)NCC4COC4)cc3)c(=O)c3cccnc32)cc1
At 10 µM
  log virus titer change: -2.72
Titer change, at 2.5 µM
  log virus titer change: 0.155
Titer change, at 5 µM
  log virus titer change: -0.572

## CC(C)c1ccc(Cn2c(=O)n(Cc3ccc(C(=O)NCC4COC4)cc3)c(=O)c3ncccc32)cc1
At 10 µM
  log virus titer change: 0.144 (inactive)
Titer change, at 2.5 µM
  log virus titer change: 0.21
Titer change, at 5 µM
  log virus titer change: 0.267

## CC(C)c1ccc(Cn2c(=O)n(Cc3ccc(C(=O)NCC4COC4)cc3)c(=O)c3ccccc32)cc1
At 10 µM
  log virus titer change: -5.75
Titer change, at 2.5 µM
  log virus titer change: -3.06
Titer change, at 5 µM
  log virus titer change: -5.75
